Laboratory results published in ChEMBL document CHEMBL4020714, “Design, synthesis, and evaluation of curcumin derivatives as Nrf2 activators and cytoprotectors against oxidative death” (Eur J Med Chem, 2017).
The source made the active and inactive calls. No cut-off for these calls is given here.

Tests used:
[1] = target: T1, Keap1/Nrf2 (Homo sapiens) (UniProt Q16236+Q14145); test: Inhibition of Keap1/Nrf2 interaction in human HepG2 cells assessed as decrease in Keap1 expression level after 3 hrs in presence of DTT for 1 hr prior to compound treatment by Western blot analysis; type: cell-based
T1 sequence (Q14145 whole entry, looked up, one chain of several): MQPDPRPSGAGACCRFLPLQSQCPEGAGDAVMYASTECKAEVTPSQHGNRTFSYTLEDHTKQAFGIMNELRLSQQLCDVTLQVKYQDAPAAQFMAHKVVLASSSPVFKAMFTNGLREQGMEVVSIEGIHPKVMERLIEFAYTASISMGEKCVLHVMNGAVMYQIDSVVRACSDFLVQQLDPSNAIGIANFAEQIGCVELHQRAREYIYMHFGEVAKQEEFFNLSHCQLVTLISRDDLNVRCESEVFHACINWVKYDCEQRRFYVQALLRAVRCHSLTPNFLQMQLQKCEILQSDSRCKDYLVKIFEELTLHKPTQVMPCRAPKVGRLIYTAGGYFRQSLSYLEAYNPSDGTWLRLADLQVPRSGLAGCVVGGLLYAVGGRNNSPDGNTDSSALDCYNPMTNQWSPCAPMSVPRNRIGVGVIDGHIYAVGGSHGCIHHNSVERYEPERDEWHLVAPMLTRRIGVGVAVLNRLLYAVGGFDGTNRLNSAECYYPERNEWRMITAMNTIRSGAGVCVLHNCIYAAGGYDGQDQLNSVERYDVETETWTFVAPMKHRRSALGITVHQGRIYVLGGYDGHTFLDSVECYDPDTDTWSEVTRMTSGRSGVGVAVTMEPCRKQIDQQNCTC
Outline: (§1)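 HepG2 cells (2×10^6/well) treated at the indicated concentrations and times. Whole-cell lysates, or nuclear and cytoplasmic fractions, are prepared and quantified by BCA. Samples are run at 40 μg/lane on 12% SDS-PAGE, transferred to nitrocellulose, probed with specific antibodies and HRP secondary (1/5000), and detected by ECL. Where used, LY294002 (15 μM), SP600125 (25 μM) or DTT (400 μM) is added 1 h before compound.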

[2] = target: T2, Nuclear factor erythroid 2-related factor 2 (Homo sapiens) (UniProt Q16236); test: Activation of Nrf2 in human HepG2 cells assessed as increase in GCLM expression level at 5 uM in presence of 15 uM PI3K/Akt inhibitor LY294002 for 1 hr prior to compound treatment by Western blot analysis; type: cell-based; outline: as §1
T2 sequence (whole entry): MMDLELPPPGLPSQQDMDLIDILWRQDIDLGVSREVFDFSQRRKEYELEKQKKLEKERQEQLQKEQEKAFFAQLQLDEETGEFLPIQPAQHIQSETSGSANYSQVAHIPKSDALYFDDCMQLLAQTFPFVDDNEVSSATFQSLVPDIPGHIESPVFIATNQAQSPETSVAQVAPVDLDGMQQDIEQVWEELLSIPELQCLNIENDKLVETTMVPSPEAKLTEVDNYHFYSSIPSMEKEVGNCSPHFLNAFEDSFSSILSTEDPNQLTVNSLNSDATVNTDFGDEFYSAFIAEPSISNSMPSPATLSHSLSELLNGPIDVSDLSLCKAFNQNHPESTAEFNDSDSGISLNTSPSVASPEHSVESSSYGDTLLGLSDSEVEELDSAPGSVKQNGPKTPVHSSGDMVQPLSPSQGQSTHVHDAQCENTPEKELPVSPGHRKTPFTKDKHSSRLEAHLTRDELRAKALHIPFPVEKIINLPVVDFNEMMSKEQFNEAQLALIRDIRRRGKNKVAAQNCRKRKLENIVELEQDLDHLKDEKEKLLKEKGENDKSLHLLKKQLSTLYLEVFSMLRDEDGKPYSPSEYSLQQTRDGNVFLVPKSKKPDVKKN

[3] = target: T2, Nuclear factor erythroid 2-related factor 2 (Homo sapiens); test: Activation of Nrf2 in human HepG2 cells assessed as increase in cytosolic Nrf2 expression level at 5 uM after 1 to 6 hrs by Western blot analysis; type: cell-based; outline: as §1
[4] = target: T2, Nuclear factor erythroid 2-related factor 2 (Homo sapiens); test: Activation of Nrf2 in human HepG2 cells assessed as increase in cytosolic Nrf2 expression level after 3 hrs by Western blot analysis; type: cell-based; outline: as §1
[5] = target: T2, Nuclear factor erythroid 2-related factor 2 (Homo sapiens); test: (§2) Activation of Nrf2 in human HepG2 cells assessed as cytoprotection against t-BHP-induced oxidative cell death at 5 uM incubated for 24 hrs followed by compound removal with subsequent incubation with 900 uM of t-BHP for 6 hrs in presence of 25 uM JNK inhibitor SP600125 for 1 hr prior to compound treatment by MTT assay; type: cell-based
Outline: (§3)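 HepG2 cells (5×10^3/well) seeded and grown 24 h in 1640 medium with 10% FBS at 37 °C and 5% CO2. Compound is added for 24 h, then removed, and cells are challenged with 900 μM t-BHP for 6 h at 37 °C. MTT (0.5 mg/mL) is added for 4 h, formazan dissolved in DMSO, and absorbance read at 570 nm. Where used, inhibitors are added 1 h before compound. Mean ± SD of three independent experiments.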

[6] = target: T2, Nuclear factor erythroid 2-related factor 2 (Homo sapiens); test: as §2, with “100 nM Nrf2” for “25 uM JNK”, “TRG” for “SP600125”; type: cell-based; outline: as §3
[7] = target: T2, Nuclear factor erythroid 2-related factor 2 (Homo sapiens); test: Activation of Nrf2 in human HepG2 cells assessed as increase in HO-1 expression level at 5 uM in presence of 25 uM JNK inhibitor SP600125 for 1 hr prior to compound treatment by Western blot analysis; type: cell-based; outline: as §1
[8] = target: T2, Nuclear factor erythroid 2-related factor 2 (Homo sapiens); test: Activation of Nrf2 in human HepG2 cells assessed as increase in GCLC expression level at 5 uM in presence of 15 uM PI3K/Akt inhibitor LY294002 for 1 hr prior to compound treatment by Western blot analysis; type: cell-based; outline: as §1
[9] = target: T2, Nuclear factor erythroid 2-related factor 2 (Homo sapiens); test: Activation of Nrf2 in human HepG2 cells assessed as cytoprotection against t-BHP-induced oxidative cell death at 5 uM incubated for 24 hrs followed by compound removal with subsequent incubation with 900 uM of t-BHP for 6 hrs by MTT assay; type: cell-based; outline: as §3
[10] = target: T2, Nuclear factor erythroid 2-related factor 2 (Homo sapiens); test: Activation of Nrf2 in human HepG2 cells assessed as cytoprotection against t-BHP-induced oxidative cell death incubated for 24 hrs followed by compound removal with subsequent incubation with 900 uM of t-BHP for 6 hrs by MTT assay; type: cell-based; outline: as §3
[11] = target: Kelch-like ECH-associated protein 1 (Homo sapiens) (UniProt Q14145); test: Induction of keap1-dependent Nrf2 stabilization in human HepG2 cells assessed as prolonged half life of Nrf2 at 5 uM pretreated for 3 hrs followed by coincubation with 5 ug/ml cycloheximide for 24 hrs by Western blot analysis relative to control; type: cell-based
Sequence of Kelch-like ECH-associated protein 1 (Homo sapiens) (Q14145 whole entry): as the sequence (Q14145 whole entry, looked up, one chain of several) above
Outline: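 HepG2 cells pretreated with or without 5 μM compound for 3 h, then given 5 μg/mL cycloheximide for the indicated periods (up to 24 h). Total lysates are immunoblotted for Nrf2. Half-life is obtained by fitting a single-phase decay model.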

[12] = target: T2, Nuclear factor erythroid 2-related factor 2 (Homo sapiens); test: Activation of Nrf2 in human HepG2 cells assessed as increase in GCLM expression level after 24 hrs by Western blot analysis; type: cell-based; outline: as §1
[13] = target: T2, Nuclear factor erythroid 2-related factor 2 (Homo sapiens); test: Activation of Nrf2 in human HepG2 cells assessed as increase in GCLM expression level at 5 uM by Western blot analysis; type: cell-based; details: TDE = time-dependent effect; outline: as §1
[14] = target: T2, Nuclear factor erythroid 2-related factor 2 (Homo sapiens); test: as §2, with “100 nM copper chelator NEO” for “25 uM JNK inhibitor SP600125”; type: cell-based; outline: as §3
[15] = target: Kelch-like ECH-associated protein 1 (Homo sapiens) (UniProt Q14145); test: Induction of keap1-dependent Nrf2 stabilization in human HepG2 cells assessed as upregulation of total Nrf2 expression at 5 uM by Western blot analysis; type: cell-based; details: TDE = time-dependent effect; outline: as §1
[16] = target: T2, Nuclear factor erythroid 2-related factor 2 (Homo sapiens); test: Activation of Nrf2 in human HepG2 cells assessed as increase in Nrf2 expression level after 3 hrs by Western blot analysis; type: cell-based; outline: as §1
[17] = target: T2, Nuclear factor erythroid 2-related factor 2 (Homo sapiens); test: Activation of Nrf2 in human HepG2 cells assessed as increase in HO-1 expression level at 5 uM in presence of 15 uM PI3K/Akt inhibitor LY294002 for 1 hr prior to compound treatment by Western blot analysis; type: cell-based; outline: as §1
[18] = target: T2, Nuclear factor erythroid 2-related factor 2 (Homo sapiens); test: Activation of Nrf2 in human HepG2 cells assessed as increase in GCLC expression level at 5 uM by Western blot analysis; type: cell-based; details: TDE = time-dependent effect; outline: as §1
[19] = Stability of the compound in PBS at 40 uM at pH 7.4 at 25 degC measured for 30 mins by UV-Vis spectrophotometric analysis; type: physicochemical; details: buffer, pH 7.4, 0.5 h
Outline: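 Compound at 40 μM in PBS (pH 7.4) at 25 °C. UV-visible absorption spectra recorded every 2 min for 30 min against blanks of solution plus DMSO.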

[20] = target: T1, Keap1/Nrf2 (Homo sapiens); test: Inhibition of Keap1/Nrf2 interaction in human HepG2 cells assessed as increase in Nrf2 expression level after 3 hrs in presence of DTT for 1 hr prior to compound treatment by Western blot analysis; type: cell-based; outline: as §1

inhibition [1]: inactive
Activity [2]: inactive
Activity [3]: Active
Activity [4]: Dose-dependent effect
Activity [7]: inactive
Activity [8]: inactive
fold change (FC) [11]: 2.6
Activity [12]: Dose-dependent effect
Activity [13]: Tde
Activity [15]: Tde
Activity [16]: Active
Activity [17]: inactive
Activity [18]: Tde
Stability [19]: Stable
inhibition [20]: inactive
SMILES: CC(C)(C(=O)/C=C/c1ccc(O)c(O)c1)C(=O)/C=C/c1ccc(O)c(O)c1
Activity [5]: inactive
Activity [6]: inactive
Activity [9]: Active
Activity [10]: Dose-dependent effect
Activity [14]: inactive
